We go through nine molecules from paper PMC7115683 (European Journal of Medicinal Chemistry, 2013).

In series [1] the test system is P. falciparum (CQ^S) D10 strain. In words: In vitro antimalarial activity, parasite lactate dehydrogenase assay, D10 strain. Format: cell-based. Conditions: Plasmodium falciparum, D10, read-out: D10 IC50.
Series [2] has as its system P. falciparum (CQ^R) Dd2 strain. Description: In vitro antimalarial activity, Dd2 strain. Format: cell-based, Plasmodium falciparum.
The nature of series [3]: Monomeric heme binding, UV-visible titration and Job's plot. Conditions: association constant, HypSpec. The method, boiled down: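 UV–visible titration of test compound with monomeric heme at pH 7.4 (HEPES) and at food-vacuole pH 5.6 (MES), 1 cm cuvette at 25 °C. Association constants (log K) derived from the titration curves by non-linear least-squares fitting in HypSpec.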

Series [4] can be described thus: μ-oxo heme binding, UV-visible titration and Job's plot. As to conditions: pH 5.8; association constant, HypSpec. The gist of the method: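 UV–visible titration of test compound with μ-oxo heme at pH 5.8, plus Job plot (absorbance ratio A/A0 against mole fraction of test compound). Binding constant (log K) computed with HypSpec.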
Another series relates to Feline herpes virus. In words: Anti-Feline Herpes Virus activity in CRFK cell cultures. As to conditions: for EC50: CRFK, read-out: EC50 Feline herpes virus. Format: cell-based.
Series [5] concerns CT DNA. Description: CT DNA binding, fluorescence titration. As to conditions: emission band at 380 nm upon addition of CT DNA. The method, boiled down:
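Steady-state fluorescence at ambient temperature. Test compound (17.1 μM) in buffered methanol titrated with CT DNA (0.5–150 μM). Excitation 330 nm, emission monitored at 376 nm.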

In series [6] the test system is CT DNA. In words: CT DNA binding, UV spectrophotometry titration. As to conditions: both absorptions (255 and 330 nm), CT-DNA addition. The method, boiled down:
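Test compound (30 μM) in buffered methanol titrated with CT-DNA (4–200 μM). UV–visible spectra recorded 200–1100 nm in a 1 cm quartz cuvette, cell holder at 25 °C. Changes followed at the 255 nm and 330 nm absorption bands.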

Series [7] has as its system Madin Darby canine kidney (MDCK) cells. Conditions: 50% cytotoxic concentration, MTS assay. (In general: Formazan colour is commonly taken as a measure of viable cells.)
The test system of series [8] is Feline corona virus (FIPV). Description: Anti-Feline Corona Virus activity in CRFK cell cultures. Format: cell-based. As to conditions: HHA, UDA.
The subject of series [9] is Crandell-Rees Feline Kidney (CRFK) cell cultures. Conditions: MTS assay, HHA, UDA.

Where only a bound is given, the exact number is not on record here.

Take `CCN(CC)CCCC(C)Nc1ccnc2cc(Cl)ccc12` (stereo not drawn) [CQ, Chloroquine]: the IC50 (in general, the concentration at which inhibition is half-maximal) in [1] came out at 0.035 µM; in series [2] (Plasmodium falciparum, DD2, read-out: Dd2 IC50), 0.222 µM. Moreover, the “Monomeric heme, log K ± σ” value came out at 4.65 ± 0.052 in series [3] (pH 5.6 (MES buffer)) and 5.15 ± 0.176 in series [3] (pH 7.4 (HEPES buffer)). Moreover, the “μ-oxoheme, log K ± σ” value in series [4] is 5.58 ± 0.006.

Take `COC(=O)c1c(C)nc(NCCCNc2ccnc3cc(Cl)ccc23)nc1-c1ccccc1` [Compound 5a, Methyl 2-(3-((7-chloroquinolin-4-yl)amino)propylamino)-4-methyl-6-phenylpyrimidine-5-carboxylate]: the EC50 (commonly the concentration that produces a half-maximal response) in the series on Feline herpes virus was over 20 µM.

For the molecule `Cc1nc(NCCCCNc2ccnc3cc(Cl)ccc23)nc(-c2ccccc2)c1C(=O)OC(C)C` [Compound 5b, i-Propyl 2-(4-((7-chloroquinolin-4-yl)amino)butylamino)-4-methyl-6-phenylpyrimidine-5-carboxylate], the “fold increase in antimalarial activity than the standard CQ” value in series [2] (CQ^R strain of P. falciparum) is 2 fold. Moreover, the 50% effective concentration (EC50) in the series with Feline herpes virus was over 20 µM. For the same molecule, the “shift in emission band” value in the series with CT DNA [5] was 80 nm. Further, the bathochromic shift in the series with CT DNA [6] is recorded as about 3 nm.

Take `CCOC(=O)c1c(C)nc(NCCCCNc2ccnc3cc(Cl)ccc23)nc1-c1ccccc1[N+](=O)[O-]` [Compound 5c, Ethyl 2-(4-((7-chloroquinolin-4-yl)amino)butylamino)-4-methyl-6-(2-nitrophenyl)pyrimidine-5-carboxylate]: in the series on Feline herpes virus, the EC50 is over 100 µM.

On to `CCOC(=O)c1c(C)nc(OCCCNc2ccnc3cc(Cl)ccc23)nc1-c1ccccc1` [Compound 5d, Ethyl 2-(3-((7-chloroquinolin-4-yl)amino)propoxy)-4-methyl-6-phenylpyrimidine-5-carboxylate], for which the EC50 in the series with Feline herpes virus is over 100 µM.

Turning to `CCOC(=O)c1c(C)nc(NCCCCNc2ccnc3cc(Cl)ccc23)nc1-c1ccc(Cl)cc1` [Compound 5e, Ethyl 4-(4-chlorophenyl)-2-(4-((7-chloroquinolin-4-yl)amino)butylamino)-6-methylpyrimidine-5-carboxylate], the concentration giving a half-maximal response (EC50) with Feline herpes virus was over 100 µM.

In the case of `CCOC(=O)c1c(C)nc(NCCCCNc2ccnc3cc(Cl)ccc23)nc1-c1ccc(F)cc1` [Compound 5f, Ethyl 4-(4-fluorophenyl)-2-(4-((7-chloroquinolin-4-yl)amino)butylamino)-6-methylpyrimidine-5-carboxylate], the EC50 in the series with Feline herpes virus was over 100 µM.

On to “Ethyl 2-(3-((7-chloroquinolin-4-yl)amino)propylamino)-4-methylpyrimidine-5-carboxylate [Compound 5g]”, for which it took 10.3 µM to reach half-maximal cytotoxicity in series [7] (CC50).

B1: UDA: reference agent in the CRFK antiviral assay, values in μg/ml; not explained in the paper (protein, UniProt P11218 24-372, looked up)
Lectin/endochitinase 1: QRCGSQGGGGTCPALWCCSIWGWCGDSEPYCGRTCENKCWSGERSDHRCGAAVGNPPCGQDRCCSVHGWCGGGNDYCSGSKCQYRCSSSVRGPRVALSGNSTANSIGNVVVTEPLFDQMFSHRKDCPSQGFYSYHSFLVAAESFPAFGTIGDVATRKREVAAFLAHISQATSGERSDVENPHAWGLCHINTTTVTENDFCTSSDWPCAAGKKYSPRGPIQLTHNFNYGLAGQAIGEDLIQNPDLVEKDPIISFKTALWFWMSQHDNKPSCHDIVLNANSAANRIPNKGVIGNIISRAFGHDDFAVRSSSIGFYKRYCDMLGVSYGHDLKYWFDNTPSSEFQRIQMRVAA
On to B1, for which, in series [8], the “EC50 Feline corona virus (FIPV)” value turned out to be 1.6 µg/mL. Further, in the series on Feline herpes virus (CRFK cell cultures, HHA, UDA), the “EC50 Feline herpes virus” value worked out at 1.0 µg/mL. Also, in [9], the CC50 – broadly, the concentration that lowers cell viability or growth by half – stood at 63.2 µg/mL.
